Twelve compounds from ChEMBL document CHEMBL3621119, “Synthesis and Biological Evaluation of Manassantin Analogues for Hypoxia-Inducible Factor 1α Inhibition” (J Med Chem, 2015) can be followed below.

A short description of data set [1]: Cytotoxicity against human HEK293T cells assessed as survival rate at 10 uM after 24 hrs by MTT assay. It counts as cell-based, HEK-293T. Particulars: read-out: Survival. The method in brief: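 HEK-293T cells seeded at 1×10^4 cells/well and grown 24 h, then exposed under hypoxia for 24 h to serially diluted compounds (0.005–10 μM). MTT added and incubated 4 h at 37 °C. Formazan dissolved in DMSO, absorbance read at 540 nm. Survival expressed as % of cells. Three independent experiments.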
For orientation: Tetrazolium assays rely on reduction of a dye to a coloured formazan, in cell work by metabolically active cells.

Data set [2] deals with T1, Hypoxia inducible factors; HIF-1-alpha, HIF-2-alpha (Homo sapiens, UniProt Q16665+Q99814). Briefly: Inhibition of HIF1 in human HEK293T cells transfected with pGL3-5HRE-VEGF and pRL-SV40 after 24 hrs by dual luciferase reporter assay. It counts as cell-based. Particulars: hek-293t. The method in brief:
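HEK-293T cells seeded at 5×10^3/well, attached 24 h, then co-transfected with pGL3-5HRE-VEGF firefly luciferase reporter (five HRE copies from human VEGF promoter) and pRL-SV40 Renilla plasmid. Serially diluted compounds applied under 1% O2 for 24 h post-transfection. Dual-Glo read-out, firefly then Renilla luminescence, each after 10 min; firefly normalized to Renilla (RLU). Three independent experiments, mean ± SD.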

Data set [3] concerns the target T1, Hypoxia inducible factors; HIF-1-alpha, HIF-2-alpha. Briefly: Inhibition of HIF1 in human HEK293T cells transfected with pGL3-5HRE-VEGF and pRL-SV40 after 24 hrs by dual luciferase reporter assay relative to normoxic condition. It counts as cell-based. Details: concentration or dose not given beside the values. Particulars: HEK-293T, concentration not given here. (In general: Reporter assays use an easily measured gene product as a stand-in for the process of interest.)

For data set [4], the target named is Hypoxia-inducible factor 1-alpha (Homo sapiens) (UniProt Q16665). Briefly: Inhibition of HIF-1 alpha in human HEK293T cells under hypoxic condition at 1 uM after 24 hrs by Western blot analysis. Type of data set: cell-based. Particulars: HEK-293T. The method in brief: (§1)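 HEK-293T cells held under hypoxia (1% O2) or normoxia for 24 h with or without 1 μM compound. Total protein lysates run on SDS-PAGE, transferred to nitrocellulose, blocked in 5% skim milk/TBS-0.1% Tween-20. Probed overnight at 4 °C with primary antibodies (HIF-1α, HIF-1β, Cdk6), then HRP secondary. Chemiluminescent detection, β-actin as loading control.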
Background: A western blot detects proteins with antibodies after separation by electrophoresis.

For data set [5] the target is unchanged. Kind of data set: Inhibition of HIF1alpha in human HEK293T cells assessed as decrease of Cdk6 expression under hypoxic condition at 1 uM after 24 hrs by Western blot analysis. Type of data set: cell-based. Conditions: HEK-293T. The method in brief: as §1
The target is the same in data set [6]. Briefly: Inhibition of HIF1alpha in human HEK293T cells assessed as decrease of VEGF mRNA expression under hypoxic condition at 1 uM after 24 hrs by RT-PCR analysis. It counts as cell-based. Conditions: HEK-293T. In outline: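 HEK-293T cells given 1 μM compound under hypoxia for 24 h, with a normoxic control. VEGF mRNA measured by real-time PCR on 10-fold diluted cDNA with gene-specific primers. Cycling: 50 °C 2 min, 95 °C 10 min, then 40 cycles of 95 °C 15 s and 60 °C 1 min. Mean CT normalized to β-actin.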

The target of data set [7] is Aryl hydrocarbon receptor nuclear translocator (Homo sapiens) (UniProt P27540). Kind of data set: Inhibition of HIF1beta in HEK293T cells under hypoxic condition at 1 uM after 24 hrs by Western blot analysis. Type of data set: cell-based. Conditions: HEK-293T. The method in brief: as §1

The source made the active and inactive calls. The calls are words filed in the database; no cut-off is given here.

Sequence of Aryl hydrocarbon receptor nuclear translocator (Homo sapiens) (P27540 whole entry): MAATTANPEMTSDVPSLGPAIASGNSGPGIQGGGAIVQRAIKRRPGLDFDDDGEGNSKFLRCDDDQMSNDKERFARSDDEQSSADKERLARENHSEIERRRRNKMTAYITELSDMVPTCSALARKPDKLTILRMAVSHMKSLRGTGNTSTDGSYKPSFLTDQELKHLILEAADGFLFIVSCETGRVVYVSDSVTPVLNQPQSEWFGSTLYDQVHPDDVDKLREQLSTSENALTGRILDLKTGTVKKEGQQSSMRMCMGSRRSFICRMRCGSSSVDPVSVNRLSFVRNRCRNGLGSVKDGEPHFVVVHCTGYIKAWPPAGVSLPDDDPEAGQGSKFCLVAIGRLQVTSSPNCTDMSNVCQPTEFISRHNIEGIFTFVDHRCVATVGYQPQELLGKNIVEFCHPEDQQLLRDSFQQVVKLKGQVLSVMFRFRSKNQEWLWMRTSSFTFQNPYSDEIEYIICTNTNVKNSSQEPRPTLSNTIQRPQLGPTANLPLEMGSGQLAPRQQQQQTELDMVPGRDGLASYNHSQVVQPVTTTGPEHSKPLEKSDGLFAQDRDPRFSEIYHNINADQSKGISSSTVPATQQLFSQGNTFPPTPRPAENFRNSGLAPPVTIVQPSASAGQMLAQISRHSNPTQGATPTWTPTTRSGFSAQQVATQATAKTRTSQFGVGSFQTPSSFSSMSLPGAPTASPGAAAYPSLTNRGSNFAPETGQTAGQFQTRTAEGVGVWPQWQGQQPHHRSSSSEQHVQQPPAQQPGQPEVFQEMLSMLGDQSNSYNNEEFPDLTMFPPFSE
Sequence of Hypoxia-inducible factor 1-alpha (Homo sapiens) (Q16665 whole entry, looked up): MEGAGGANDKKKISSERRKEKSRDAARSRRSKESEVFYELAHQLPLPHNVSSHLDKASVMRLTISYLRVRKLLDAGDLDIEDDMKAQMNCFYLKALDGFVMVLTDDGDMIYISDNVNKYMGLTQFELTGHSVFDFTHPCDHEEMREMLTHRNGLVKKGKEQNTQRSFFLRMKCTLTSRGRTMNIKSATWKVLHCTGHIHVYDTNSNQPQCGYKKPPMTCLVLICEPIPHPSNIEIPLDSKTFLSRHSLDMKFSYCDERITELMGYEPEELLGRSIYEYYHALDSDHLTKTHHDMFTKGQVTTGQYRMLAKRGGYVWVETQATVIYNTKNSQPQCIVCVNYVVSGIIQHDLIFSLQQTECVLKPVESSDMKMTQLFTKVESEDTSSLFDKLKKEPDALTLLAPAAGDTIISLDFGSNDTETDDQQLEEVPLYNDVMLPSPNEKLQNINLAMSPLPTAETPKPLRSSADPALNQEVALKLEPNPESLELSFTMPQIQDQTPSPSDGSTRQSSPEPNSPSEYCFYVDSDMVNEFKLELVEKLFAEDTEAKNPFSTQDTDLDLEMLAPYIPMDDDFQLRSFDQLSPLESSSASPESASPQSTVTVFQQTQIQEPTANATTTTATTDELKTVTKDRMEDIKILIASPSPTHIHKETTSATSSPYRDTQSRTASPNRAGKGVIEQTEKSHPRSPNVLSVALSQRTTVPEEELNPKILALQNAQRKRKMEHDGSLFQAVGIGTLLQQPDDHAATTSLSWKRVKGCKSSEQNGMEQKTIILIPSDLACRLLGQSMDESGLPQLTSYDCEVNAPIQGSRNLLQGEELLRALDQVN

For the compound `COc1ccc(C(=O)[C@@H](C)Oc2ccc([C@H]3O[C@H](c4ccc(OC)c(OC)c4)[C@H](C)[C@H]3C)cc2OC)cc1OC`, the viability at 24 h, 10 µM in data set [1] is more than 80%. In data set [2], this compound gave an IC50 of 3700 nM. In addition, in data set [3], the inhibition worked out at 82%.

Consider `COc1ccc(C(=O)[C@@H](C)Oc2ccc([C@H]3O[C@H](c4ccc(O[C@H](C)C(=O)c5ccc(OC)c(OC)c5)c(OC)c4)[C@H](C)[C@H]3C)cc2OC)cc1OC`, for which, in data set [1], the viability at 24 h, 10 µM was more than 80%. In data set [2], the IC50 turned out to be 910 nM. Also, the inhibition in data set [3] came out at 114%.

With `COc1ccc([C@@H](O)[C@@H](C)Oc2ccc([C@H]3O[C@H](c4ccc(OC)c(OC)c4)[C@H](C)[C@H]3C)cc2OC)cc1OC`, in data set [1], the viability at 24 h, 10 µM is more than 80%. In data set [2], this compound gave an IC50 of 320 nM. Besides, in data set [3], the inhibition is 113%. In addition, the inhibition entry in data set [4], in data set [5] and in data set [6] was “Active” throughout. Moreover, the inhibition entry in data set [7] is “inactive”.

In the case of `COc1ccc(C(=O)COc2cc(C(=O)[C@@H](C)Oc3ccc([C@H]4O[C@H](c5ccc(O[C@H](C)C(=O)c6ccc(OC)c(OCC(=O)c7ccc(OC)c(OC)c7)c6)c(OC)c5)[C@H](C)[C@H]4C)cc3OC)ccc2OC)cc1OC`, the viability at 24 h, 10 µM in data set [1] is more than 80%. In data set [3], the inhibition came out at 36%.

On to `COc1ccc(C(=O)COc2ccc([C@H]3O[C@H](c4ccc(OCC(=O)c5ccc(OC)c(OC)c5)c(OC)c4)[C@H](C)[C@H]3C)cc2OC)cc1OC`, for which the viability at 24 h, 10 µM in data set [1] is more than 80%. Further, the IC50 in data set [2] was 350 nM. Further, the inhibition in data set [3] was 93%. Besides, the inhibition result in data set [4], in data set [5] and in data set [6] was “Active” each time. Besides, in data set [7], the inhibition entry is “inactive”.

As to `COc1ccc(CCOc2ccc([C@H]3O[C@H](c4ccc(OCCc5ccc(OC)c(OC)c5)c(OC)c4)[C@H](C)[C@H]3C)cc2OC)cc1OC`, the viability at 24 h, 10 µM in data set [1] was more than 80%. Besides, in data set [2], the IC50 stood at 1440 nM. In addition, the inhibition in data set [3] stood at 64%.

For `COc1ccc([C@@H](OC)[C@@H](C)Oc2ccc([C@H]3O[C@H](c4ccc(O[C@H](C)[C@H](OC)c5ccc(OC)c(OC)c5)c(OC)c4)[C@H](C)[C@H]3C)cc2OC)cc1OC`, the viability at 24 h, 10 µM in data set [1] was more than 80%. The compound also gave an IC50 in data set [2] of 430 nM. For the same compound, the inhibition in data set [3] amounted to 102%.

Turning to `COc1cc([C@H]2O[C@H](c3ccc(O[C@H](C)[C@H](O)c4ccccc4)c(OC)c3)[C@H](C)[C@H]2C)ccc1O[C@H](C)[C@H](O)c1ccccc1`, the viability at 24 h, 10 µM in data set [1] was more than 80%. In addition, the IC50 in data set [2] is 590 nM. Moreover, the inhibition in data set [3] was 79%.

Consider `COc1cc([C@H]2O[C@H](c3ccc(O[C@H](C)C(=O)c4ccccc4)c(OC)c3)[C@H](C)[C@H]2C)ccc1O[C@H](C)C(=O)c1ccccc1`, for which, in data set [1], the viability at 24 h, 10 µM was more than 80%. For the same compound, in data set [2], the IC50 stood at 690 nM. Further, the inhibition in data set [3] is 101%. In addition, the inhibition entry in data set [4], in data set [5] and in data set [6] was “Active” in each case. For the same compound, the inhibition result in data set [7] was “inactive”.

Take `COc1ccc(C(=O)[C@@H](C)Oc2ccc([C@H]3O[C@H](c4ccc(O[C@H](C)C(=O)c5ccc(OC)c(O)c5)c(OC)c4)[C@H](C)[C@H]3C)cc2OC)cc1O`: in data set [1], the viability at 24 h, 10 µM was more than 80%. This compound also registered an IC50 in data set [2] of 2110 nM. For the same compound, the inhibition in data set [3] worked out at 78%.

As for `COc1ccc([C@H](COc2ccc([C@H]3O[C@H](c4ccc(OC[C@H](OC)c5ccc(OC)c(OC)c5)c(OC)c4)[C@H](C)[C@H]3C)cc2OC)OC)cc1OC`, the viability at 24 h, 10 µM in data set [1] was more than 80%. In data set [2], this compound had an IC50 of 1930 nM. In addition, the inhibition in data set [3] stood at 87%.

For `COc1ccc([C@@H](O)COc2ccc([C@H]3O[C@H](c4ccc(OC[C@H](O)c5ccc(OC)c(OC)c5)c(OC)c4)[C@H](C)[C@H]3C)cc2OC)cc1OC`, the viability at 24 h, 10 µM in data set [1] was more than 80%. Further, the IC50 in data set [2] came to 380 nM. Moreover, in data set [3], the inhibition is 94%.

As a reminder, the IC50 is the concentration that inhibits the measured activity by half. Broadly, the inhibition is the relative decrease from the control value, in per cent.
